MT1-MMP act inh: MT1-MMP (human) activation inhibition | GFP/RFP ratio change, % at 20 µM | P50281 | HT1080 RFP-PRO-GFP cells, GFP/RFP ratio fluorescence, overnight; percent of plate control window, DMSO zero | 0.061% of 360,000 active;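 active = GFP/RFP ratio change of at least 30% with cell ATP level not reduced by more than half and red fluorescence within 50% of control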
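Assay system: HT1080 cells carrying an RFP-PRO-GFP reporter | Dosing: Single dose of 20 µM compound, 1% DMSO final | Incubation: Cells overnight before dosing, compound overnight, 37 °C, 5% CO2 | Evaluation: GFP/RFP fluorescence ratio | Control set: DMSO and RFP-L50D-GFP cell wells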
Tb MetRS inh: Trypanosoma brucei MetRS inhibition; purified T. brucei MetRS, ATP depletion, Kinase-Glo luminescence; inhibition, % at 11.9 µM; 0.4% of 360,000 active;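 active = inhibition above a per-plate cutoff of the control wells' mean inhibition plus 3 SD, cut at about 5.5% in these data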
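assay system = parasite MetRS enzyme | timing = 15 min preincubation, 2 h reaction, all 25 °C | evaluation = percent inhibition relative to median high and low control wells | medium = HEPES buffer containing pyrophosphatase, BSA, spermine, DTT | compound = single dose, 11.9 µM final nominal, 0.9% final DMSO | detection = Kinase-Glo luminescence, ATP depletion format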
SKN-1 inh: inhibitors of C. elegans SKN-1; C. elegans VP596 Pgst-4::GFP/RFP ratio, acrylamide-induced, 24 h; inhibition, % at 21.8 µM; 0.49% of 360,000 active;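 active = interference check ratio from 0.5 to 1.5 plus GFP to RFP signal ratio inhibition reaching or exceeding a fixed threshold, cut at about 30% in these data, passing the limit was not always enough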
Arr AP2 block: inhibitors of human beta-arrestin and AP2 interaction | AID 504490 | 0.31% of 340,000 active | inhibition, % at 10 µM | FITC-arrestin peptide / GST-AP2 beads, flow cytometry; AP2 beta2 appendage carries R879A mutation;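 active = inhibition above a set limit, near 3 SD of compounds lacking own fluorescence, cut at about 54% in these data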
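System: GST-AP2 R879A glutathione beads. Medium: PBS with 0.05% Tween 20 and 0.1% BSA. Also added: FITC-arrestin peptide, 50 nM. Incubation: 12 min plus 1 h, RT. Measured by: high-throughput flow cytometry of beads, ex 488, em 535 nm. Evaluation: percent drop in bead-associated FITC signal.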
Rin1 Abl inh: blocks binding of human Rin1 to Abl. TR-FRET Rin1/Abl binding, biochemical. P00519+Q13671. inhibition, % at 7.35 µM. 0.4% of 360,000 active. AID 588664; in the data active = inhibition above about 5%, passing the limit was not always enough
Rin1-Abl confirm: confirmation of inhibitors of human Rin1-Abl interaction. shares compounds with Rin1 Abl inh. inhibition, % at 7.35 µM. TR-FRET Rin1-Abl binding, purified proteins. 49% of 1,300 active
GFP quench: quenches GFP fluorescence, counter-screen for Rin1-Abl inhibitors; shares compounds with Rin1 Abl inh; 8.5% of 1,300 active; inhibition, % at 6.75 µM; inhibitors/quenchers counterscreen; AID 602125;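 also: ABL1-eGFP fusion protein alone without its partner RIN1-SBP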
GFP quench dose: counter-screen for Rin1-Abl inhibitors: GFP quenchers, dose response; GFP fluorescence interference/quenching counterscreen; IC50, µM; 230 tested, under 10 active; shares compounds with Rin1 Abl inh; AID 602182; call rule not given here;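 also: ABL1-eGFP fusion protein alone without its RIN1 binding partner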
A number is an active result; n = inactive; x = not tested or not shown. A selection: hits, their analogues and other compounds. The true share with any hit is near 1.6%. Rule as the data show it, unless noted: active = inhibition above about 6.5%; inactive = the rest.

SMILES	MT1-MMP act inh	Tb MetRS inh	SKN-1 inh	Arr AP2 block	Rin1 Abl inh	Rin1-Abl confirm	GFP quench	others
Cc1ccc(-n2c(SCC(=O)NCc3ccco3)nnc2-c2cccnc2)c(C)c1	n	n	n	n	11.6	9.7	n
CC[C@@H](NCCCn1ccc(NC(=O)OCc2ccccc2)nc1=O)c1ccccc1	n	n	n	x	8.4	8.8	n
CC(C)CN(C(=O)CCNC(=O)c1ccc(Cl)cc1)C1CCS(=O)(=O)C1 (stereo not given)	n	n	n	n	n	x	x
Nc1[nH]c(C(=O)c2ccccc2)c(-c2cccnc2)c1C(=O)NCCc1ccc(Cl)cc1Cl	n	n	n	x	x	x	x
Cc1cccc(C)c1NC(=O)CN(C)C(=O)CC1CC2CCC1C2 (stereo not given)	n	n	n	n	n	x	x
O=C(c1nc2ccccn2c1CN1CCCC(O)C1)N1CCN(C2CCCCC2)CC1 (stereo not given)	n	n	n	n	n	x	x
CN(CCc1ccccc1)C(=O)c1ccc(NC(=O)Cc2cccc(NC(=O)C3CCN(C(=O)C4CCC4)CC3)c2)cc1	n	n	n	n	n	x	x
N=C(N)c1ccc(N=Nc2c(O)ccc3c2[nH]c2ccccc23)cc1	n	n	n	n	21.9	23.8	20.2
COc1ccc(NC(=O)CN(C)C(=O)c2ccc3c(c2)CC(c2ccccc2)OC3=O)cc1 (stereo not given)	n	n	n	x	8.1	n	n
COC(=O)C[C@H]1C[C@H]2c3cc(NC(=O)Nc4ccc(F)cc4)ccc3O[C@H]2[C@@H](CO)O1	n	n	n	x	n	x	x
Cc1csc(-c2nc3ccccc3n2C(C)c2nc3ccccc3[nH]2)c1 (stereo not given)	n	n	n	x	x	x	x
C[C@H](CO)N1C[C@H](C)[C@@H](CN(C)C(=O)Nc2ccc(C(F)(F)F)cc2)Oc2c(NS(=O)(=O)c3cn(C)cn3)cccc2C1=O	n	n	n	x	n	x	x
CC(=O)Nc1ccc(NC(=O)c2cc(-c3cc(F)ccc3OCC3CCCO3)n[nH]2)cc1 (stereo not given)	n	n	n	x	n	x	x
CCOC(=O)[C@]12CCC=C1N(Cc1ccco1)C(=O)[C@H](CC(=O)NCCc1ccccc1OC)C2	n	n	n	x	x	x	x
CCOc1ccc(NC(=O)Nc2ccc(Br)cn2)cc1	n	n	n	n	n	x	x
CC1(C)CC(=O)c2cn3c(nc2C1)nc1ccccc13	n	n	n	n	7.8	10.5	n
COC1OC2COC(c3ccccc3)OC2C(NC(C)=O)C1OC(C)=O (stereo not given)	n	n	n	x	n	x	x
CN1CCN(c2ccc(CNC(=O)C3Cc4c(-c5ccccc5)ccnc4O3)cc2)CC1 (stereo not given)	n	n	n	x	8.1	n	n
CN(CCc1ccccc1)C(=O)c1ccc(NC(=O)Cc2ccc(NC(=O)C3CCN(C(=O)C4CCC4)CC3)cc2)cc1	n	n	n	n	26.5	25.8	n	GFP quench dose=n
C=CCC(=O)N1CCCC(C(=O)c2ccc(Cl)cc2)C1 (stereo not given)	n	n	n	n	6.9	n	n
CCOC(=O)N1CCN(C(=O)C[C@@H]2C[C@@]3(C(=O)OC)CC(C)(C)CC=C3N(Cc3ccc4c(c3)OCO4)C2=O)CC1	n	n	n	x	x	x	x
Cc1nnc(SCC(=O)N2CCCC(C(=O)c3ccc(Cl)cc3)C2)o1 (stereo not given)	n	n	n	n	n	x	x
COC(=O)C1=C[C@@H](C(=O)OC)[C@@H]2C3=C(C(=O)C2(C)C)[C@H](c2ccccc2)[C@@H]2C(=O)N(C)C(=O)[C@@H]2[C@@H]3C1	n	n	n	n	18.6	16.5	n
Oc1ccc(/C=N/N=C(c2ccccc2)c2ccccc2)c(O)c1O	n	n	n	n	21.4	40.8	15.6
Cc1[nH][nH]c(=O)c1C(c1c(C)[nH][nH]c1=O)c1cn(Cc2cccc3ccccc23)c2ccccc12	n	n	n	n	19	6.5	n
SMILES	MT1-MMP act inh	Tb MetRS inh	SKN-1 inh	Arr AP2 block	Rin1 Abl inh	Rin1-Abl confirm	GFP quench	others
CC1CC(=O)c2cn3c(nc2C1)nc1ccccc13 (stereo not given)	n	n	n	n	n	x	x
O=S(=O)(NCCN1CCOCC1)c1cccs1	n	n	n	n	n	x	x
COc1c(C)cc(C(O)c2ncc(-c3ccccc3C(F)(F)F)[nH]2)cc1C (stereo not given)	n	n	n	x	n	x	x
CC1(C(=O)NCc2ccccc2)CN(S(C)(=O)=O)CC(=O)N1Cc1cccc(C(F)(F)F)c1 (stereo not given)	n	n	n	x	x	x	x
O=C(NCCc1c[nH]c2ccccc12)c1[nH]c(C(F)(F)F)nc1-c1ccccc1	n	n	n	x	n	x	x
CCCn1c2ccccc2c2nnc(SCc3[nH]c(=O)[nH]c3C(=O)CCCCC(=O)OCC)nc21	n	n	n	n	51.6	55.7	n	GFP quench dose=n
CCN(CC)CCn1c(NS(=O)(=O)c2ccc(C)cc2)nc2ccccc21	n	n	n	n	n	x	x
O=C(CSc1nc2ccccc2s1)NC1CCCc2ccccc21 (stereo not given)	n	n	n	n	7.5	n	n
Cc1ccc(NC(=O)C(=O)NCC2CCCN2S(=O)(=O)c2cccs2)c(C)c1 (stereo not given)	n	n	n	n	n	x	x
C#Cc1cccc(Nc2nc(NCc3ccccc3OC)nc3ccsc23)c1	n	n	n	x	n	x	x
O=C(O)c1ccc(CSc2nnc(-c3cccnc3)n2-c2ccc(Br)cc2)cc1	n	n	n	n	20.8	32.9	n	GFP quench dose=n
CC(=O)c1cccc(NC(=O)CNC(=O)c2cc3ccccc3o2)c1	n	n	n	n	17.2	n	n
CC(C)n1cc(CN2CCC(C(=O)Nc3cccc(-c4cccc(Cl)c4)c3)CC2)cn1	n	n	n	n	11.5	25.5	n	GFP quench dose=n
CCN(CC)c1nc2c3c(nc4c(c3c1C#N)CC(=O)N4c1ccc(Cl)cc1)NC(C)=N2	n	n	n	n	15.3	14.3	n
C=CC(=O)Nc1cccc(CN2C(=O)N(c3cc(OC)cc(OC)c3)Cc3cnc(NCCCCN(CC)CC)nc32)c1	n	x	n	x	x	x	x
Cc1ccc(NC(=O)CSc2nc3c(c(=O)n(C)c(=O)n3C)n2C)cc1	n	n	n	n	6.8	n	n
CN(C)c1ncnc2c1ncn2[C@H]1CN(Cc2ccc(-c3ccccc3)cc2)C[C@@H](CO)O1	n	n	n	x	20	15	n
Cc1cccc(NC(=O)CSc2nsc(SCC(=O)Nc3cccc(C)c3)c2C#N)c1	n	n	n	n	n	x	x
O=C(CCNC(=O)C1CCN(S(=O)(=O)c2ccccc2)CC1)NCc1cccc(Cl)c1	n	n	n	n	n	x	x
CN(CCc1ccccc1)C(=O)c1ccc(NC(=O)Cc2ccc(NC(=O)C3CCN(C(=O)C4CCCCC4)CC3)cc2)cc1	n	n	n	n	30.6	30.2	n	GFP quench dose=n
OCCNc1ncnc2c1ncn2[C@H]1CN(Cc2ccc(Cl)cc2)C[C@@H](CO)O1	n	n	n	x	7.2	n	n
CN(C)S(=O)(=O)c1cccc(NC(=S)N/N=C/c2ccc(O)c(O)c2O)c1	n	n	n	n	27	18	10
Cn1c(=O)c2c(nc(NCc3ccco3)n2Cc2ccccc2Cl)n(C)c1=O	n	n	n	n	7.1	6.7	n
Fc1ccc(Cn2nnc(-c3ccc(Cl)cc3)n2)cc1	n	n	n	n	n	x	x
CCCS(=O)(=O)NC(=O)C1(C)CCCN(C(=O)c2c(-c3ccccc3)noc2C)C1 (stereo not given)	n	n	n	x	n	x	x
COc1ccc(-n2c(NC(=O)c3ccco3)c(C#N)c3nc4ccccc4nc32)cc1	n	n	n	n	19.3	n	n
CCc1nc2c(OCC(N)=O)cccn2c1N(C)C(=O)c1cccs1	n	n	n	x	n	x	x
COc1ccc(N2CCN(C(=O)CSc3nnc(-c4cccnc4)n3-c3ccccc3)CC2)cc1	n	n	n	n	8.1	n	n

Compound activity (PubChem BioAssay)
